Results reported in ChEMBL document CHEMBL4433210, “Synthesis and Evaluation of Bifunctional Aminothiazoles as Antiretrovirals Targeting the HIV-1 Nucleocapsid Protein” (ACS Med Chem Lett, 2019).
Active and inactive are the calls of the source.

Columns and labels:
[1] = Inhibition of synthesized Nucleocapsid protein (11 to 55 residues) assessed as reduction in NC-induced cTAR DNA destabilization pre-treated with cTAR and Nucleocapsid (11-55) for 15 mins followed by compound addition at 10 uM by spectroflurometry relative to control
Outline: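 NC chaperone inhibition assay: fluorescence monitoring of NC-induced destabilization of cTAR DNA labelled with Alexa488 at the 5′ end and Dabcyl quencher at the 3′ end. Compound is tested at 10 μM.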

[2] = tested on: Human immunodeficiency virus 1; assay: (§1) Antiviral activity against wild-type HIV1 NL4-3 infected in human TZM-bl cells infected with supernatants from virus-infected human HeLa P4.R5MAGI cells treated with compound for 72 hrs assessed as reduction in viral replication after 48 hrs by bright Glo-luciferase reporter gene assay; assay type: functional, organism-based; conditions: Human immunodeficiency virus 1, NL4-3
[3] = tested on: Human immunodeficiency virus 1; assay: Antiviral activity against wild-type HIV1 NL4-3 infected infected in human MT2 cells assessed as reduction in extracellular RNA at 1 uM and measured after 30 hrs post infection by Alu-LTR PCR protocol based method; assay type: functional, organism-based
Outline: (§2)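 MT-2 cells were infected with NL4-3 at MOI 0.1 and incubated with test or reference agents at 20, 5 or 1 μM. Real-time PCR measured integrated HIV-1 DNA and intracellular and extracellular genomic HIV-1 RNA at 30 h post-infection. Levels are expressed as a percentage of the no-drug control culture.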

[4] = tested on: Human immunodeficiency virus 1; assay: Antiviral activity against wild-type HIV1 NL4-3 infected infected in human MT2 cells assessed as reduction in intracellular RNA at 1 uM and measured after 30 hrs post infection by Alu-LTR PCR protocol based method; assay type: functional, organism-based; outline: as §2
[5] = tested on: Human immunodeficiency virus 1; assay: as §1, with “against” for “against wild-type”, “11808 harboring protease L10F/K20T/V32I/L33F/I54V/G73S/I84V/L89V/L90M mutant” for “NL4-3”, “MT2” for “HeLa P4.R5MAGI”; assay type: functional, organism-based; conditions: Human immunodeficiency virus 1, 11808
Outline: (§3)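 BiCycle assay: MT-2 cells infected with a drug-resistant HIV-1 strain in the presence of compound dilutions. Virus produced in this first round is then measured by infecting TZM-bl cells. The readout is IC50.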

[6] = tested on: Human immunodeficiency virus 1; assay: Selectivity ratio of IC50 for HIV1 7401 harboring nucleoside reverse transcriptase M41L/E44D/D67N/T69D/M184V/L210W/T215Y mutant infected in human MT2 cells to IC50 for HIV1 NL4-3 infected in human MT2 cells; assay type: functional
Outline: (§4)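 Fold change is the IC50 against the resistant strain divided by the IC50 against the wild-type NL4–3 reference. Both IC50 values come from the BiCycle assay (MT-2 infection, then TZM-bl readout of progeny virus).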

[7] = tested on: Human immunodeficiency virus 1; assay: as §1, with “against” for “against wild-type”, “12465 harboring protease M46I/I54V/Q58E/T74P/V82L/L90M mutant” for “NL4-3”, “MT2” for “HeLa P4.R5MAGI”; assay type: functional, organism-based; conditions: Human immunodeficiency virus 1, 12465; outline: as §3
[8] = tested on: Human immunodeficiency virus 1; assay: as §1, with “against” for “against wild-type”, “11845 harboring integrase 140S/148H double mutant” for “NL4-3”, “MT2” for “HeLa P4.R5MAGI”; assay type: functional, organism-based; conditions: Human immunodeficiency virus 1, 11845; outline: as §3
[9] = tested on: Human immunodeficiency virus 1; assay: Antiviral activity against wild-type HIV1 NL4-3 infected infected in human MT2 cells assessed as reduction in HIV1 extracellular genomic RNA level at 20 uM and measured after 30 hrs post infection by TaqMan probe based RT-PCR analysis; assay type: functional, organism-based; outline: as §2
[10] = tested on: Human immunodeficiency virus 1; assay: Antiviral activity against wild-type HIV1 NL4-3 infected infected in human MT2 cells assessed as reduction in extracellular RNA at 20 uM and measured after 30 hrs post infection by Alu-LTR PCR protocol based method; assay type: functional, organism-based; outline: as §2
[11] = Cytotoxicity against human PBMC cells assessed as reduction in cell viability after 7 days by MTS assay; assay type: cell-based; conditions: read-out: TD50
Outline: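 Cytotoxicity in peripheral blood mononuclear cells by MTS assay, giving TD50. Only compounds that met the BiCycle IC50 ≤ 5 μM criterion and were positive in the NC inhibition assay were tested.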

[12] = tested on: Human immunodeficiency virus 1; assay: Selectivity ratio of IC50 for HIV1 12465 harboring protease M46I/I54V/Q58E/T74P/V82L/L90M mutant infected in human MT2 cells to IC50 for HIV1 NL4-3 infected in human MT2 cells; assay type: functional; outline: as §4
[13] = tested on: Human immunodeficiency virus 1; assay: Selectivity ratio of IC50 for HIV1 12231 harboring non-nucleoside reverse transcriptase 103N/179F/181C mutant infected in human MT2 cells to IC50 for HIV1 NL4-3 infected in human MT2 cells; assay type: functional; outline: as §4
[14] = tested on: Human immunodeficiency virus 1; assay: Antiviral activity against wild-type HIV1 NL4-3 infected infected in human MT2 cells assessed as reduction in HIV1 integrated DNA at 20 uM and measured after 30 hrs post infection by Alu-LTR PCR protocol based method; assay type: functional, organism-based; outline: as §2
[15] = tested on: Human immunodeficiency virus 1; assay: Selectivity ratio of IC50 for HIV1 11845 harboring integrase 140S/148H double mutant mutant infected in human MT2 cells to IC50 for HIV1 NL4-3 infected in human MT2 cells; assay type: functional; outline: as §4
[16] = tested on: Human immunodeficiency virus 1; assay: Antiviral activity against wild type HIV1 NL4-3 infected in human TZM-bl cells assessed as reduction in viral replication after 48 hrs by bright Glo-luciferase reporter gene assay based BiCycle assay; assay type: functional, organism-based; conditions: Human immunodeficiency virus 1, NL4-3, TZM-bl
Outline: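 BiCycle format: MT-2 cells infected with wild-type NL4-3 in the presence of compound dilutions. Virus produced in this first round was then quantified by infecting TZM-bl cells. IC50 was derived from the dose-response data.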

[17] = tested on: Human immunodeficiency virus 1; assay: Antiviral activity against wild-type HIV1 NL4-3 infected infected in human MT2 cells assessed as reduction in intracellular RNA at 20 uM and measured after 30 hrs post infection by Alu-LTR PCR protocol based method; assay type: functional, organism-based; outline: as §2
[18] = tested on: Human immunodeficiency virus 1; assay: Selectivity ratio of IC50 for HIV1 7400 harboring nucleoside reverse transcriptase M41L/D67N/M184V/L210W/T215Y mutant infected in human MT2 cells to IC50 for HIV1 NL4-3 infected in human MT2 cells; assay type: functional; outline: as §4
[19] = tested on: Human immunodeficiency virus 1; assay: Selectivity ratio of IC50 for HIV1 12229 harboring non-nucleoside reverse transcriptase L100I/K103N/H221Y mutant infected in human MT2 cells to IC50 for HIV1 NL4-3 infected in human MT2 cells; assay type: functional; outline: as §4
[20] = tested on: Human immunodeficiency virus 1; assay: as §1, with “against” for “against wild-type”, “12229 harboring non-nucleoside reverse transcriptase L100I/K103N/H221Y mutant” for “NL4-3”, “MT2” for “HeLa P4.R5MAGI”; assay type: functional, organism-based; conditions: Human immunodeficiency virus 1, 12229; outline: as §3
[21] = tested on: Human immunodeficiency virus 1; assay: Antiviral activity against wild-type HIV1 NL4-3 infected in human TZM-bl cells treated with compound assessed as reduction in viral replication after 48 hrs by bright Glo-luciferase reporter gene assay based monocycle assay; conditions: Human immunodeficiency virus 1, NL4-3
[22] = tested on: Human immunodeficiency virus 1; assay: Selectivity ratio of IC50 for HIV1 11808 harboring protease L10F/K20T/V32I/L33F/I54V/G73S/I84V/L89V/L90M mutant infected in human MT2 cells to IC50 for HIV1 NL4-3 infected in human MT2 cells; assay type: functional; outline: as §4
[23] = Selectivity index, ratio of TD50 for cytotoxicity aginst human PBMC cells to IC50 for antiviral activity against wild type HIV1 NL4-3 infected in human TZM-bl cells assessed as reduction in viral replication after 48 hrs by bright Glo-luciferase reporter gene assay based BiCycle assay; assay type: toxicity, cell-based; conditions: read-out: Selectivity Index
Outline: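 SI calculated as TD50 from the PBMC MTS assay divided by IC50 from the BiCycle antiviral assay (MT-2 infection followed by TZM-bl read-out).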

[24] = tested on: Human immunodeficiency virus 1; assay: as §1, with “against” for “against wild-type”, “7400 harboring nucleoside reverse transcriptase M41L/D67N/M184V/L210W/T215Y mutant” for “NL4-3”, “MT2” for “HeLa P4.R5MAGI”; assay type: functional, organism-based; conditions: Human immunodeficiency virus 1, 7400; outline: as §3
[25] = tested on: Human immunodeficiency virus 1; assay: as §1, with “against” for “against wild-type”, “12231 harboring non-nucleoside reverse transcriptase 103N/179F/181C mutant” for “NL4-3”, “MT2” for “HeLa P4.R5MAGI”; assay type: functional, organism-based; conditions: Human immunodeficiency virus 1, 12231; outline: as §3
[26] = tested on: Human immunodeficiency virus 1; assay: Antiviral activity against wild-type HIV1 NL4-3 infected infected in human MT2 cells assessed as reduction in HIV1 intracellular genomic RNA level at 20 uM and measured after 30 hrs post infection by TaqMan probe based RT-PCR analysis; assay type: functional, organism-based; outline: as §2
[27] = tested on: Human immunodeficiency virus 1; assay: as §1, with “against” for “against wild-type”, “7401 harboring nucleoside reverse transcriptase M41L/E44D/D67N/T69D/M184V/L210W/T215Y mutant” for “NL4-3”, “MT2” for “HeLa P4.R5MAGI”; assay type: functional, organism-based; conditions: Human immunodeficiency virus 1, 7401; outline: as §3
[28] = tested on: Human immunodeficiency virus 1; assay: Antiviral activity against wild-type HIV1 NL4-3 infected infected in human MT2 cells assessed as reduction in HIV1 extracellular genomic RNA level at 5 uM and measured after 30 hrs post infection by TaqMan probe based RT-PCR analysis; assay type: functional, organism-based; outline: as §2
[29] = tested on: Human immunodeficiency virus 1; assay: Antiviral activity against wild-type HIV1 NL4-3 infected infected in human MT2 cells assessed as reduction in extracellular RNA at 5 uM and measured after 30 hrs post infection by Alu-LTR PCR protocol based method; assay type: functional, organism-based; outline: as §2
[30] = tested on: Human immunodeficiency virus 1; assay: Antiviral activity against wild-type HIV1 NL4-3 infected infected in human MT2 cells assessed as reduction in HIV1 intracellular genomic RNA level at 5 uM and measured after 30 hrs post infection by TaqMan probe based RT-PCR analysis; assay type: functional, organism-based; outline: as §2
[31] = tested on: Human immunodeficiency virus 1; assay: Antiviral activity against wild-type HIV1 NL4-3 infected infected in human MT2 cells assessed as reduction in HIV1 integrated DNA at 5 uM and measured after 30 hrs post infection by Alu-LTR PCR protocol based method; assay type: functional, organism-based; outline: as §2

| Structure (SMILES) | inhibition [1] [%] | IC50 [5] [µM] | Ratio IC50 [6] | IC50 [7] [µM] | IC50 [8] [µM] | CC50 at 168 h [11] [µM] | Ratio IC50 [12] | Ratio IC50 [13] | Ratio IC50 [15] | IC50 [16] [µM] | Ratio IC50 [18] | Ratio IC50 [19] | IC50 [20] [µM] | IC50 [21] [µM] | Ratio IC50 [22] | selectivity ratio at 48 h [23] | IC50 [24] [µM] | IC50 [25] [µM] | IC50 [27] [µM] | also measured |
| --- | --- | --- | --- | --- | --- | --- | --- | --- | --- | --- | --- | --- | --- | --- | --- | --- | --- | --- | --- | --- |
| Nc1nc(-c2ccccc2OCc2ccc(C(=O)O)cc2)cs1 | 6 | – | – | – | – | – | – | – | – | – | – | – | – | – | – | – | – | – | – | IC50 [2]: 95 µM |
| CC(C)CN(C[C@@H](O)[C@H](Cc1ccccc1)NC(=O)O[C@H]1CO[C@H]2OCC[C@H]21)S(=O)(=O)c1ccc(N)cc1 | – | – | – | – | – | – | – | – | – | – | – | – | – | – | – | – | – | – | – | Activity [3]: Active; Activity [4]: inactive |
| Nc1nc(-c2ccc(OCc3cccc(C(=O)NCCNC(=O)c4ccc(COc5ccc(Cl)cc5-c5csc(N)n5)cc4)c3)cc2)cs1.O=C(O)C(F)(F)F.O=C(O)C(F)(F)F | 20 | 0.6 | 1.8 | 1.6 | 2.2 | > 50 | 2 | 7.5 | 2.7 | 0.8 | 0.9 | 1.2 | 1 | > 50 | 0.7 | > 63 | 0.7 | 6 | 1.4 | Activity [9]: inactive; Activity [10]: Active; Activity [14]: inactive; Activity [17]: inactive; Activity [26]: inactive |
| Nc1nc(CCOC(=O)c2ccc(COc3ccccc3-c3csc(N)n3)cc2)cs1.O=C(O)C(F)(F)F.O=C(O)C(F)(F)F | 18 | 1.1 | 1.5 | 0.4 | 0.7 | 16 | 1.2 | 2.2 | 2.3 | 0.3 | 0.4 | 1 | 0.3 | 1.2 | 3.6 | 53 | 0.1 | 0.7 | 0.5 | Activity [28]: Active; Activity [29]: Active; Activity [30]: Active; Activity [31]: inactive |
